Consider twelve compounds from ChEMBL document CHEMBL1150693, “Structures of new dammarane-type Triterpene Saponins from the flower buds of Panax notoginseng and hepatoprotective effects of principal Ginseng Saponins” (2003).

Type in all cases: functional
Holding throughout (conditions): route intraperitoneal

Experiment [1] has as its system Mus musculus. As to the kind of experiment: Hepatoprotective activity against D-galactosamine/LPS-induced liver injury in ddY mouse assessed as inhibition of serum alanine transaminase level at 100 mg/kg, ip administered 1 hr before D-galactosamine/LPS challenge by Reitman-Frankel method. The method in brief:
(§1)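 Male ddY mice (about 25-27 g) fasted 20 h; liver injury induced by i.p. D-GalN (350 mg/kg) plus LPS (10 µg/kg, Salmonella enteritidis) in saline. Test sample given i.p. 1 h before challenge. Blood taken from infraorbital venous plexus 10 h after D-GalN/LPS; sALT and sAST measured by Reitman-Frankel method (Karmen units). Mean ± SEM; one-way ANOVA with Dunnett's test.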

The test system of experiment [2] is Mus musculus. Kind of experiment: Hepatoprotective activity against D-galactosamine/LPS-induced liver injury in ddY mouse assessed as inhibition of serum aspartate transaminase level at 100 mg/kg, ip administered 1 hr before D-galactosamine/LPS challenge by Reitman-Frankel method. The method in brief:
as §1

The subject of experiment [3] is Mus musculus. As to the kind of experiment: Hepatoprotective activity against D-galactosamine/LPS-induced liver injury in ddY mouse assessed as inhibition of serum alanine transaminase level at 50 mg/kg, ip administered 1 hr before D-galactosamine/LPS challenge by Reitman-Frankel method. The method in brief: as §1
Experiment [4] deals with Mus musculus. Kind of experiment: Hepatoprotective activity against D-galactosamine/LPS-induced liver injury in ddY mouse assessed as inhibition of serum aspartate transaminase level at 50 mg/kg, ip administered 1 hr before D-galactosamine/LPS challenge by Reitman-Frankel method. The method in brief: as §1
Experiment [5] relates to Mus musculus. As to the kind of experiment: Hepatoprotective activity against D-galactosamine/LPS-induced liver injury in ddY mouse assessed as inhibition of serum aspartate transaminase level at 20 mg/kg, ip administered 1 hr before D-galactosamine/LPS challenge by Reitman-Frankel method. The method in brief: (§2)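 Male ddY mice (about 25-27 g) fasted 20 h; liver injury induced by ip D-GalN (350 mg/kg) plus LPS (10 µg/kg, Salmonella enteritidis) in saline. Sample given ip 1 h before D-GalN/LPS. Blood drawn from infraorbital venous plexus 10 h after challenge; sALT and sAST measured by Reitman-Frankel kit, in Karmen units; % inhibition reported. Means ± SEM; one-way ANOVA with Dunnett's test.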

Experiment [6] has as its system Mus musculus. As to the kind of experiment: Hepatoprotective activity against D-galactosamine/LPS-induced liver injury in ddY mouse assessed as inhibition of serum alanine transaminase level at 20 mg/kg, ip administered 1 hr before D-galactosamine/LPS challenge by Reitman-Frankel method. The method in brief: as §2

A word on the inhibition in vivo: it is the percentage by which the read-out fell short of the control.

With `CC(C)=CCC[C@](C)(O[C@@H]1O[C@H](CO)[C@@H](O)[C@H](O)[C@H]1O)[C@H]1CC[C@]2(C)[C@@H]1[C@H](O)C[C@@H]1[C@@]3(C)CC[C@H](O)C(C)(C)[C@@H]3[C@@H](O[C@@H]3O[C@H](CO)[C@@H](O)[C@H](O)[C@H]3O[C@@H]3O[C@H](CO)[C@@H](O)[C@H](O)[C@H]3O)C[C@]12C`, the inhibition in vivo at 100 mg/kg in experiment [1] came to 34%; in experiment [2], 40%.

As to `CC(C)=CCC[C@](C)(O[C@@H]1O[C@H](CO[C@@H]2O[C@H](CO)[C@@H](O)[C@H](O)[C@H]2O)[C@@H](O)[C@H](O)[C@H]1O)[C@H]1CC[C@]2(C)[C@@H]1[C@H](O)C[C@@H]1[C@@]3(C)CC[C@H](O[C@@H]4O[C@H](CO)[C@@H](O)[C@H](O)[C@H]4O[C@@H]4O[C@H](CO)[C@@H](O)[C@H](O)[C@H]4O)C(C)(C)[C@@H]3CC[C@]12C` [GINSENOSIDE RB1], the inhibition in vivo at 100 mg/kg came out at 33% in experiment [1] and 40% in experiment [2].

For `CC(C)=CCC[C@](C)(O[C@@H]1O[C@H](CO[C@@H]2OC[C@@H](O)[C@H](O)[C@H]2O)[C@@H](O)[C@H](O)[C@H]1O)[C@H]1CC[C@]2(C)[C@@H]1[C@H](O)C[C@@H]1[C@@]3(C)CC[C@H](O[C@@H]4O[C@H](CO)[C@@H](O)[C@H](O)[C@H]4O[C@@H]4O[C@H](CO)[C@@H](O)[C@H](O)[C@H]4O)C(C)(C)[C@@H]3CC[C@]12C` [GINSENOSIDE RB3], the values for the inhibition in vivo at 50 mg/kg in experiment [3] and in experiment [4] were 77% and 72%, respectively. Also, the inhibition in vivo at 100 mg/kg in experiment [1] was determined as 91%; in experiment [2], 80%.

Regarding `CC(C)=CCC[C@](C)(O[C@@H]1O[C@H](CO[C@@H]2O[C@@H](CO)[C@H](O)[C@H]2O)[C@@H](O)[C@H](O)[C@H]1O)[C@H]1CC[C@]2(C)[C@@H]1[C@H](O)C[C@@H]1[C@@]3(C)CC[C@H](O[C@@H]4O[C@H](CO)[C@@H](O)[C@H](O)[C@H]4O[C@@H]4O[C@H](CO)[C@@H](O)[C@H](O)[C@H]4O)C(C)(C)[C@@H]3CC[C@]12C` [GINSENOSIDE RC], the inhibition in vivo at 50 mg/kg came to 77% in experiment [3] and 80% in experiment [4]. In addition, the inhibition in vivo at 100 mg/kg in experiment [1] was 89%; in experiment [2], 87%.

Consider `CC(C)=CCC[C@](C)(O[C@@H]1O[C@H](CO)[C@@H](O)[C@H](O)[C@H]1O)[C@H]1CC[C@]2(C)[C@@H]1[C@H](O)C[C@@H]1[C@@]3(C)CC[C@H](O[C@@H]4O[C@H](CO)[C@@H](O)[C@H](O)[C@H]4O[C@@H]4O[C@H](CO)[C@@H](O)[C@H](O)[C@H]4O)C(C)(C)[C@@H]3CC[C@]12C` [GINSENOSIDE RD], for which the values for the inhibition in vivo at 100 mg/kg in experiment [1] and in experiment [2] were 97% and 93%, respectively.

In the case of `CC(C)=CCC[C@](C)(O[C@@H]1O[C@H](CO)[C@@H](O)[C@H](O)[C@H]1O)[C@H]1CC[C@]2(C)[C@@H]1[C@H](O)C[C@@H]1[C@@]3(C)CC[C@H](O)C(C)(C)[C@@H]3[C@@H](O[C@@H]3O[C@H](CO)[C@@H](O)[C@H](O)[C@H]3O[C@@H]3O[C@@H](C)[C@H](O)[C@@H](O)[C@H]3O)C[C@]12C` [GINSENOSIDE RE], the inhibition in vivo at 100 mg/kg in experiment [1] stood at 92%; in experiment [2], 90%.

As for `CC(C)=CCC[C@](C)(O[C@@H]1O[C@H](CO)[C@@H](O)[C@H](O)[C@H]1O)[C@H]1CC[C@]2(C)[C@@H]1[C@H](O)C[C@@H]1[C@@]3(C)CC[C@H](O)C(C)(C)[C@@H]3[C@@H](O[C@@H]3O[C@H](CO)[C@@H](O)[C@H](O)[C@H]3O)C[C@]12C` [GINSENOSIDE RG1], the values for the inhibition in vivo at 100 mg/kg in experiment [1] and in experiment [2] were 30% and 12%, respectively.

As for `CC(C)=CCC[C@](C)(O)[C@H]1CC[C@]2(C)[C@@H]1[C@H](O)C[C@@H]1[C@@]3(C)CC[C@H](O)C(C)(C)[C@@H]3[C@@H](O[C@@H]3O[C@H](CO)[C@@H](O)[C@H](O)[C@H]3O)C[C@]12C` [GINSENOSIDE RH1], the inhibition in vivo at 100 mg/kg is 93% in experiment [1] and 90% in experiment [2].

On to `CC(C)=CCC[C@](C)(O[C@@H]1O[C@H](CO[C@@H]2O[C@H](CO)[C@@H](O)[C@H](O)[C@H]2O)[C@@H](O)[C@H](O)[C@H]1O)[C@H]1CC[C@]2(C)[C@@H]1[C@H](O)C[C@@H]1[C@@]3(C)CC[C@H](O[C@@H]4O[C@H](CO)[C@@H](O)[C@H](O)[C@H]4O)C(C)(C)[C@@H]3CC[C@]12C` [GYPENOSIDE XVII], for which the inhibition in vivo at 100 mg/kg in experiment [1] worked out at 95%; in experiment [2], 91%.

Regarding `C[C@]12CCC(=O)C=C1CC[C@@H]1[C@@H]2[C@@H](O)C[C@@]2(C)[C@H]1CC[C@]2(O)C(=O)CO` [HYDROCORTISONE], the values for the inhibition in vivo at 20 mg/kg in experiment [5] and in experiment [6] were 97% and 99%, respectively.

`CC(C)=CCC[C@](C)(O[C@@H]1O[C@H](CO)[C@@H](O)[C@H](O)[C@H]1O)[C@H]1CC[C@]2(C)[C@@H]1[C@H](O)C[C@@H]1[C@@]3(C)CC[C@H](O)C(C)(C)[C@@H]3[C@@H](O[C@@H]3O[C@H](CO)[C@@H](O)[C@H](O)[C@H]3O[C@@H]3OC[C@@H](O)[C@H](O)[C@H]3O)C[C@]12C` [NOTOGINSENOSIDE R1]: the results for the inhibition in vivo at 100 mg/kg in experiment [1] and in experiment [2] were 87% and 89%, respectively.

`CC(C)=CCC[C@](C)(O[C@@H]1O[C@H](CO[C@@H]2O[C@H](CO)[C@@H](O)[C@H](O)[C@H]2O)[C@@H](O)[C@H](O)[C@H]1O)[C@H]1CC[C@]2(C)[C@@H]1[C@H](O)C[C@@H]1[C@@]3(C)CC[C@H](O)C(C)(C)[C@@H]3[C@@H](O[C@@H]3O[C@H](CO)[C@@H](O)[C@H](O)[C@H]3O)C[C@]12C` [notoginsenoside-R6]: the inhibition in vivo at 100 mg/kg in experiment [1] was 32%; in experiment [2], 44%.
